According to ChEMBL document CHEMBL1641503, “5-Non-amino aromatic substituted naphthalimides as potential antitumor agents: Synthesis via Suzuki reaction, antiproliferative activity, and DNA-binding behavior” (Bioorg Med Chem, 2011):
Calls of active or inactive are those of the source. The calls are words filed in the database; no cut-off is given here.

Columns and labels:
Calf thymus DNA [1] = assay: Binding affinity to calf thymus DNA by fluorescence assay; assay type: nucleic-acid assay; conditions: Bos taurus
Outline: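 CT-DNA held at 50 µM with compound 1 to 25 µM in Tris–HCl (30 mM, pH 7.5); compound without DNA as control. Solutions ultrasonically shaken 1 day at 25 °C in the dark. Fluorescence read at 350 nm excitation. Scatchard binding constant K_b derived from quenching (F0 vs F1) via Scatchard plot.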

[2] = Antiproliferative activity against mouse P388D1 cells after 48 hrs by MTT assay; assay type: functional, cell-based; conditions: P388D1, 48 h
Outline: (§1)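 Cells seeded at 2.5 × 10⁴/well in 1640 complete medium, 37 °C, 5% CO₂, 24 h; compounds added at 100 to 0.01 µM for 48 h; D-Hank's buffer negative control. Cells washed twice with PBS, MTT (0.5 g/L in PBS, in complete medium) 4 h, DMSO to dissolve; absorbance at 492 nm (reference 630 nm). At least three experiments; mean percentage absorbance plotted against concentration.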

HeLa = assay: Antiproliferative activity against human HeLa cells after 48 hrs by MTT assay; assay type: functional, cell-based; outline: as §1
Calf thymus DNA [3] = assay: Binding affinity to calf thymus DNA assessed as increase of viscosity of DNA solution at 100 uM; assay type: nucleic-acid assay; conditions: Bos taurus
Outline: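 Ubbelohde viscometry at 25 ± 0.1 °C. CT-DNA 100 µM in Tris–HCl (30 mM, pH 7.5), kept at 4 °C overnight, sonicated 10 min, filtered 0.45 µm. Flow time measured three times per sample and averaged, corrected for buffer. (η/η0)^1/3 plotted versus compound/DNA ratio.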

Calf thymus DNA [4] = assay: Binding affinity to calf thymus DNA at 10 uM by circular dichroism assay; assay type: nucleic-acid assay; conditions: Bos taurus
Outline: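 CD spectra of CT-DNA (100 µM) with compound at 10 µM in Tris–HCl buffer (pH 7.0), 1-cm quartz cell, 200–600 nm; buffer spectrum subtracted.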

Row | Kb (Calf thymus DNA [1]) | IC50 (HeLa) | Activity (Calf thymus DNA [3]) | Activity (Calf thymus DNA [4]) | Structure (SMILES) | IC50 [2]
1 | 11.8 ×10⁵ /M | – | – | – | CN(C)CCN1C(=O)c2cccc3cc(-c4ccc(C(F)(F)F)cc4)cc(c23)C1=O | –
2 | 10.8 ×10⁵ /M | 45800 nM | – | – | Cc1ccc(-c2cc3c4c(cccc4c2)C(=O)N(CCN(C)C)C3=O)cc1 | 2190 nM
3 | 13.2 ×10⁵ /M | 3100 nM | Active | Active | CN(C)CCN1C(=O)c2cccc3cc(-c4cccs4)cc(c23)C1=O | 680 nM
4 | 12.8 ×10⁵ /M | 5300 nM | – | – | CN(C)CCN1C(=O)c2cccc3cc(-c4ccc(F)c(F)c4)cc(c23)C1=O | 980 nM
5 | 10.8 ×10⁵ /M | 5700 nM | Active | Active | CN(C)CCN1C(=O)c2cccc3cc(-c4ccccc4)cc(c23)C1=O | 680 nM
6 | 12.4 ×10⁵ /M | – | – | – | CN(C)CCN1C(=O)c2cccc3cc(-c4ccc(F)cc4)cc(c23)C1=O | –
7 | 14.8 ×10⁵ /M | 4700 nM | – | – | CN(C)CCN1C(=O)c2cccc3cc(-c4cccc([N+](=O)[O-])c4)cc(c23)C1=O | 380 nM

Row | Structure (SMILES) | Kb (Calf thymus DNA [1]) | IC50 (HeLa) | Activity (Calf thymus DNA [3]) | Activity (Calf thymus DNA [4]) | IC50 [2]
8 | CN(C)CCN1C(=O)c2cccc3cc(N)cc(c23)C1=O [AMONAFIDE] | 1.05 ×10⁵ /M | 6020 nM | – | – | 680 nM
